# Shown are actives, neighbours in structure and some others; about 3% of the full set was active somewhere.
# S1P1 ag-PAM = activates or potentiates agonism at human S1P1 receptor; AID 449; 0.57% of 56,000 active; S1P1 CRE-bla cells, forskolin, beta-lactamase FRET, potentiator mode; S1P1 agonist co-added at EC20, 2 nM; 100% = saturating reference agonist, 0% = basal; activation, % at 9.5 µM;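 active means activation above a cutoff set at the mean activation of all tested compounds plus 3 SD, cut at about 54% in these data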;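 further: forskolin at 4 µM as EC80 and the EC20 agonist is SEW2871; 100% = SEW2871 at its EC100 plus forskolin at EC80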
# 5HT1a ag = activates the human 5-HT1a serotonin receptor | 0.56% of 65,000 active | activation, % at 10 µM | P08908 | CHO 5-HT1a Ga15 NFAT-bla reporter, FRET ratio; 0% basal, 100% maximal reference agonist;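 active means activation above the screen-wide mean activation plus 3 SD, cut at about 19% in these data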;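 further: 0% = DMSO wells and 100% = 5-CT at EC100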
# 5HT1E ag = agonists of human 5-HT1E serotonin receptor. P28566. CHO 5-HT1E Ga15 NFAT-bla reporter, FRET; 0% DMSO wells, 100% control agonist wells. activation, % at 6 µM. 0.69% of 65,000 active. AID 574;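 active means activation above a set limit, the screen-wide mean activation plus 3 SD, cut at about 8.5% in these data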;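 further: 100% = positive control agonist at 1 µM giving full maximal response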
# HTR1E antagonist = antagonists of human 5-HT1E serotonin receptor | AID 571 | CHO 5-HT1E Ga15 NFAT-bla reporter, FRET, antagonist | inhibition, % at 6 µM | 0.99% of 65,000 active | P28566;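 active means inhibition above a set limit, the mean inhibition across every tested compound plus 3 SD, cut at about 29% in these data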;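 further: signal is the 460 over 535 nm emission ratio of beta-lactamase substrate; 0% = agonist plus DMSO wells and 100% = wells without agonist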
# 5-HT1A blocker = 5-HT1a (human) receptor antagonism. inhibition, % at 10 µM. 0.68% of 62,000 active. CHO 5-HT1a Ga15 NFAT-bla reporter, antagonist mode. P08908;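 active means inhibition above the mean of all tested compounds plus 3 SD, cut at about 43% in these data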;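 further: receptor stimulated by 5-CT agonist at 100 nM near EC80; beta-lactamase reporter measured by ratiometric fluorescence of a cleavable substrate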
# S1P3 agonist = activates the human S1P3 receptor; Q99500; S1P3 NFAT-BLA reporter cells, agonism, FRET ratio; relative to 1 µM S1P, basal subtracted; activation, % at 4.5 µM; 0.1% of 60,000 active; AID 373;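 active means activation above the screen-wide mean plus 3 SD, cut at about 4.5% in these data, passing the limit was not always enough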
# Target sequence (Q99500 whole entry, looked up): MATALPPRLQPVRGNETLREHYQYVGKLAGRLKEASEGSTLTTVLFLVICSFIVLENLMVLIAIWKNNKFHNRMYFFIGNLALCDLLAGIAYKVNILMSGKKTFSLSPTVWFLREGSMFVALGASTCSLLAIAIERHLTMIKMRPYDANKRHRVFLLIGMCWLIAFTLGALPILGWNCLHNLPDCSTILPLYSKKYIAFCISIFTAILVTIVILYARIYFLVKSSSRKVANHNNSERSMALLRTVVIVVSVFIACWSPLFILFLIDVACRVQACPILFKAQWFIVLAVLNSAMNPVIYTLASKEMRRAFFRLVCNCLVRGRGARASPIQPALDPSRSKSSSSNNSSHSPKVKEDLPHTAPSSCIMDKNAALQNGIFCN
#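 Measure – % activation relative to 1 µM S1P (100%), per plate · System – stable CHO line with human S1P3, Gα16, NFAT-BLA reporter · Timing – cells plated overnight, compound 4 h 37 °C, substrate 2 h RT · Technique – fluorescent BLA substrate, ex 405 nm, em 460/535 nm ratio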
# Starred values were filed as active, the others as inactive; . = no result given.
SMILES,S1P1 ag-PAM,5HT1a ag,5HT1E ag,HTR1E antagonist,5-HT1A blocker,S1P3 agonist
Cc1cccc(-n2c(SCC(=O)Nc3nnc(C)s3)nnc2-c2ccoc2C)c1,-43,-3,1,13,-1,-1
Cc1c(CN2CCN(c3cccc(C(F)(F)F)c3)CC2)c(=O)n(-c2ccccc2)n1C,8,1,60*,2,1,0
N=c1c(S(=O)(=O)c2ccc(Cl)cc2)cc2c(=O)n3ccccc3nc2n1CCN1CCOCC1,-32,24*,8,0,-51,1
COC(=O)c1ccccc1NC(=O)NCc1ccc2c(c1)OCO2,6,17,-1,31*,17,0
Oc1ccc(CN2CCN(Cc3ccccc3)CC2)c2cccnc12,-11,-3,1,30*,20,-1
CN1C(=O)NC(NC(=O)c2ccco2)(C(F)(F)F)C1=O (configuration not stated),-22,3,0,5,.,-2
Nc1nnc(-c2ccccc2)c(-c2ccccc2)n1,-46,-1,1,5,-10,0
COc1cccc(-c2cc(C(F)(F)F)nc(NCc3ccco3)n2)c1,.,-1,-1,9,47*,.
Cn1c2ccccc2c2nn(-c3ccccc3)c(=O)cc21,-1,2,0,3,.,-2
Oc1ccccc1-c1cc(-c2ccccc2Cl)[nH]n1,17,-5,1,-4,24,-1
CCN(C(=O)c1ccc(C(C)(C)C)cc1)c1nnc(Cn2nnc3ccccc32)s1,130*,5,2,-14,-3,-2
CCCOCCOC(=O)c1[nH]c2c(c1C)C(=O)CC(c1cc(OC)ccc1OC)C2 (configuration not stated),15,0,0,81*,76*,-2
COc1ccc(C(=O)N2CCN(c3cccc(Cl)c3)CC2)c(OC)c1,.,0,1,12,20,-1
O=C(Nc1nc2ccccc2n1CCOc1ccccc1)c1ccco1,9,0,0,0,48*,0
COc1cc([C@@H]2c3cc4c(cc3[C@H](O)[C@H]3COC(=O)[C@H]23)OCO4)cc(OC)c1OC,-22,-3,0,73*,.,-6
CCOc1ccccc1NC(=O)Cn1nnc(C(=O)NCc2ccco2)c1N,6,-2,-1,73*,34,-1
CN1C(=O)c2cccc(NC(=O)Cc3ccccc3)c2C1=O,-18,1,1,7,-7,0
O=C(CCN1C(=O)c2ccccc2C1=O)N1CCCCCC1,0,-1,0,-3,-12,-1
C=CCn1c(N)c(C(=O)OC(C)(C)C)c2nc3ccccc3nc21,-18,4,2,12,.,-2
N#Cc1c(-c2ccco2)cc(C2CC2)nc1N,-51,4,-1,24,.,-3
CN(C)CCCN1C(=O)C(=O)/C(=C(/O)c2ccc(S(=O)(=O)N(C)C)cc2)C1c1ccncc1 (configuration not stated),-8,1,-1,-8,-1,0
O=C(COC(=O)C1CCCCC1)Nc1ccc(N2CCCCC2)cc1,.,-2,0,-6,-19,.
OCCCc1nc2n(n1)C(c1ccccc1)C=C(c1ccccc1)N2 (configuration not stated),-7,-2,0,30*,0,0
Cc1ccc(S(=O)(=O)N2CCCN(S(=O)(=O)c3ccc(C)cc3)CC2)cc1,.,1,19*,1,4,0

# Source: PubChem BioAssay (The Scripps Research Institute Molecular Screening Center)
